Experimental data published in ChEMBL document CHEMBL4028909, “Discovery of an Orally Bioavailable Benzofuran Analogue That Serves as a β-Amyloid Aggregation Inhibitor for the Potential Treatment of Alzheimer's Disease” (J Med Chem, 2018).

Columns and labels:
HT-22 = assay: Neuroprotective activity against amyloid beta-induced toxicity in mouse HT22 cells assessed as increase in cell viability preincubated for 1 hr followed by amyloid beta challenge measured after 18 hrs by MTT assay; type: functional, cell-based
Method in brief: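 Mouse hippocampal HT22 cells were treated with compound at several concentrations and then exposed to preformed Aβ aggregates made from 25 μM monomeric Aβ. Viability was read by MTT and scaled between untreated cells and Aβ-only cells. Mean±SD of three independent experiments; one-way ANOVA with Dunnett test.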

Mus musculus [1] = assay: Reversal of cognitive deficit in amyloid beta (1 to 42)-treated Alzheimer's disease ICR mouse model assessed as increase in step-through latency time administered orally for 3 consecutive days by passive avoidance test; type: functional
Method in brief: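 Acute AD model: preformed Aβ aggregates injected into the brains of normal mice. Compound given orally for three consecutive days, then step-through passive avoidance was tested by a standard protocol. Read-out is step-through latency (sec), compared against control and vehicle groups.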

Mus musculus [2] = assay: Reversal of cognitive deficit in amyloid beta (1 to 42)-treated Alzheimer's disease ICR mouse model assessed as increase in spatial memory function by measuring spontaneous alternation at 10 mg/kg, po administered for 3 consecutive days by Y maze test relative to control; type: functional
Method in brief: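 Acute AD model: preformed Aβ aggregates injected directly into the brains of normal mice to induce acute neurotoxicity. Compound given orally for three consecutive days, then the Y-maze was run. Read-out is percentage of spontaneous alternation, compared against normal and vehicle-treated mice.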

Mus musculus [3] = assay: Antiamyloidogenic activity in po dosed double APP/PS1 transgenic Alzheimer's disease mouse model assessed as decrease in amyloid beta (1 to 42) levels in brain administered as qd for 8 weeks by sandwich ELISA; type: functional, organism-based
Method in brief: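 APP/PS1 mice, 29 weeks old, were dosed orally once daily for eight weeks at 30 or 100 mg/kg, with a vehicle group. Brain tissue was homogenized and amyloid fibrils were solubilized to monomers. Aβ1-40 and Aβ1-42 were then quantified by immunoassay with antibodies specific to monomeric Aβ.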

[4] = Terminal half life in mouse at 3 mg/kg, iv; type: ADME, organism-based; conditions: in vivo, read-out: beta t1/2 (converted)
Method in brief: (§1)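 Mouse pharmacokinetics: single i.v. dose of 3 mg/kg, or oral doses of 3, 10 and 30 mg/kg. Plasma concentration–time curves gave T1/2 (terminal, hr), Tmax (hr), Cmax, AUC and bioavailability (%).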

[5] = Initial concentration in mouse at 3 mg/kg, iv; type: ADME, organism-based; conditions: in vivo
Method in brief: (§2)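 Mice received a single dose of 3 mg/kg i.v. or 3, 10 or 30 mg/kg orally. Plasma concentration-time profiles were analysed for AUC from zero to infinity and to the last measured time (hr*ng/mL), Cmax (ng/mL, C0 after i.v.), Tmax and terminal half-life (hr), and oral bioavailability (%).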

[6] = AUClast in mouse at 3 mg/kg, iv; type: ADME, organism-based; set-up: dose 3 mg/kg, time 0 - last, route intravenous; conditions: in vivo; method in brief: as §2
Mus musculus [7] = assay: AUC (infinity) in mouse at 3 mg/kg, iv; type: ADME, organism-based; set-up: dose 3 mg/kg, route intravenous, time infinity; conditions: in vivo; method in brief: as §2
[8] = Terminal half life in mouse at 3 mg/kg, po; type: ADME, organism-based; conditions: in vivo, read-out: beta t1/2 (converted); method in brief: as §1
[9] = AUC (infinity) in mouse at 3 mg/kg, po; type: ADME, organism-based; set-up: dose 3 mg/kg, time infinity, route oral; conditions: in vivo; method in brief: as §2
[10] = Oral bioavailability in mouse at 3 mg/kg; type: ADME, organism-based; conditions: in vivo; method in brief: as §2
[11] = AUClast in mouse at 10 mg/kg, po; type: ADME, organism-based; set-up: dose 10 mg/kg, route oral, time 0 - last; conditions: in vivo; method in brief: as §2
[12] = AUC (infinity) in mouse at 10 mg/kg, po; type: ADME, organism-based; set-up: dose 10 mg/kg, time infinity, route oral; conditions: in vivo; method in brief: as §2
[13] = Terminal half life in mouse at 30 mg/kg, po; type: ADME, organism-based; conditions: in vivo, read-out: beta t1/2 (converted); method in brief: as §1
[14] = Tmax in mouse at 30 mg/kg, po; type: ADME, organism-based; conditions: in vivo; method in brief: as §1
[15] = AUClast in mouse at 30 mg/kg, po; type: ADME, organism-based; set-up: dose 30 mg/kg, time 0 - last, route oral; conditions: in vivo; method in brief: as §2
[16] = Oral bioavailability in mouse at 30 mg/kg; type: ADME, organism-based; conditions: in vivo; method in brief: as §2
[17] = Half life in po dosed dog; type: ADME, organism-based, Canis lupus familiaris; conditions: in vivo
[18] = Half life in po dosed monkey; type: ADME, organism-based, Macaca mulatta; conditions: rhesus monkey, in vivo
[19] = Cmax in po dosed dog; type: ADME, organism-based, Canis lupus familiaris; set-up: route oral; conditions: in vivo
[20] = AUC in po dosed rat; type: ADME, organism-based; conditions: in vivo
[21] = AUC in po dosed dog; type: ADME, organism-based, Canis lupus familiaris; conditions: in vivo
[22] = AUC in po dosed ICR mouse; type: ADME, organism-based; conditions: in vivo
[23] = Oral bioavailability in dog; type: ADME, organism-based, Canis lupus familiaris; conditions: in vivo
[24] = Oral bioavailability in monkey; type: ADME, organism-based, Macaca mulatta; conditions: rhesus monkey, in vivo
[25] = Ratio of AUC in ICR mouse brain to AUC in ICR mouse plasma at 10 mg/kg, po measured at 0.333 hrs; type: ADME, organism-based; conditions: read-out: Ratio AUC
Method in brief: (§3)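 ICR mice (n=3) given a single oral dose of 10 mg/kg. Brain and plasma were sampled over nine hours, at 0.333, 1, 3, 6 and 9 h. Kp was calculated as AUC_brain/AUC_plasma.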

[26] = Ratio of AUC in ICR mouse brain to AUC in ICR mouse plasma at 10 mg/kg, po measured at 6 hrs; type: ADME, organism-based; conditions: read-out: Ratio AUC; method in brief: as §3
Cytochrome P450 2A6 = target: T1, Cytochrome P450 2A6 (Homo sapiens, UniProt P11509); assay: Inhibition of CYP2A6 in human liver microsomes preincubated for 5 mins followed by addition of NADPH generating system measured after 20 mins by LC-MS/MS analysis; type: ADME
T1 sequence (P11509 whole entry): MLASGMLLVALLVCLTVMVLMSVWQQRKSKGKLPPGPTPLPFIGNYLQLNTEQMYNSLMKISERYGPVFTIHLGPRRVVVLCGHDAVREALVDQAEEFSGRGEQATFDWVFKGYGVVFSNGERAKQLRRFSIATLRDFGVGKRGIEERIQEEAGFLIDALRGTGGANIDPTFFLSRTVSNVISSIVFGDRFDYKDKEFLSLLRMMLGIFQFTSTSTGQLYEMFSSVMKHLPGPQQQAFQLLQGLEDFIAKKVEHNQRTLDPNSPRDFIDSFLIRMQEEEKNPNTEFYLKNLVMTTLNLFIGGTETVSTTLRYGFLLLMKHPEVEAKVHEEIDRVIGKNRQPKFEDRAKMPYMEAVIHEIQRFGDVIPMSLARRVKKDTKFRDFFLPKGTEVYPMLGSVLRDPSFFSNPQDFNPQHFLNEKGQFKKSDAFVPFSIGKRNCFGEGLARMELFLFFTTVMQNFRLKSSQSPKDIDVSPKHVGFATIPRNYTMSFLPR
Method in brief: (§4)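 Inhibition of each CYP isozyme (1A2, 2A6, 2C8, 2C9, 2C19, 2D6, 3A4) was measured in human liver microsomes. IC50 values were reported in μM.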

Cytochrome P450 3A4 = Cytochrome P450 3A4 (Homo sapiens, UniProt P08684); assay: Inhibition of CYP3A4 in human liver microsomes preincubated for 5 mins followed by addition of NADPH generating system measured after 20 mins by LC-MS/MS analysis; type: ADME; method in brief: as §4
Chain of Cytochrome P450 3A4 (P08684 whole entry): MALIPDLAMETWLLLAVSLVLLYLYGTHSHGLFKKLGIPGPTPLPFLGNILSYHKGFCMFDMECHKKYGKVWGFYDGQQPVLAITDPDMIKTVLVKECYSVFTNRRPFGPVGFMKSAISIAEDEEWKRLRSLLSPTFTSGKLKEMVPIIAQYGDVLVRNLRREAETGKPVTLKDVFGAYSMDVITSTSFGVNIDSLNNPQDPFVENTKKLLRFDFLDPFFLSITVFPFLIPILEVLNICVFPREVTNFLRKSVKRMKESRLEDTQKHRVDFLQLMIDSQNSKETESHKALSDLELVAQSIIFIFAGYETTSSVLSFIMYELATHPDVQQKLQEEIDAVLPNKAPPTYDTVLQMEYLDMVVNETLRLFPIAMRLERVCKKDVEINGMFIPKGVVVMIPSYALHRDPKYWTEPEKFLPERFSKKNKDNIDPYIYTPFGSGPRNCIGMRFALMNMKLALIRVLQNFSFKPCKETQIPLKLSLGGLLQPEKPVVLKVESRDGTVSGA

COCCCc1ccc2oc(-c3ccc(OC)c(OC)c3)cc2c1
Activity (HT-22): Dose-dependent effect | Activity (Mus musculus [1]): Dose-dependent effect | ED50 (Mus musculus [1]; po): 0.19 mg/kg | Activity (Mus musculus [2]): 73.07% | Activity (Mus musculus [3]): Dose-dependent effect | half-life [4]: 1.4 h | C0 [5]: 4870 ng/mL | AUC(0-t) [6]: 1300 ng·h/mL | AUC (Mus musculus [7]): 1325.1 ng·h/mL | half-life [8]: 2 h | AUC(0-inf) [9]: 283 ng·h/mL | bioavailability [10]: 21.4% | AUC(0-t) [11]: 2240 ng·h/mL | AUC(0-inf) [12]: 2290 ng·h/mL | half-life [13]: 3.3 h | Tmax [14]: 3 h | AUC(0-t) [15]: 10400 ng·h/mL | bioavailability [16]: 79.1% | half-life [17]: 1.4 h | half-life [18]: 12.9 h | Cmax [19]: 1610 ng/mL | AUC [20]: 4200 ng·h/mL | AUC [21]: 4190 ng·h/mL | AUC [22]: 13200 ng·h/mL | bioavailability [23]: 25% | bioavailability [24]: 70% | Kp at 0.333 h [25]: 1.2 | Kp at 6 h [26]: 1.2 | IC50 (Cytochrome P450 2A6): > 50 µM | IC50 (Cytochrome P450 3A4): > 50 µM
